This is an account of results in ChEMBL document CHEMBL1136847, “Syntheses and potential anti-prostate cancer activities of ionone-based chalcones” (Bioorg Med Chem Lett, 2009).

Assay [1] deals with Androgen receptor (Homo sapiens), P10275 [T878A]. Put plainly: Antagonist activity at androgen receptor T877A mutant in human PC3 cells transiently transfected with pCMV-MMTV-Luc assessed as suppression of DHT-induced receptor transactivation. The conditions noted are these: PC-3. The assay is classed as functional, cell-based. Put shortly: (§1)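 PC-3 cells seeded 24 h before co-transfection with MMTV-luciferase reporter (100 ng), the wild-type, T877A, W741C or H874Y AR plasmid (10 ng) and Renilla null luciferase (10 ng) using Lipofectamine 2000. Medium switched after 5 h to phenol red-free RPMI 1640 with 10% charcoal-stripped FBS. After 16 h, 0.1 nM DHT ± compound (0.1, 1.0 µM) for 24 h. Dual-luciferase read-out, Renilla-standardized, normalized to DHT alone (100%).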

In assay [2] the test system is T1, Androgen receptor (Homo sapiens), P10275 [H875Y].
T1 sequence (whole entry): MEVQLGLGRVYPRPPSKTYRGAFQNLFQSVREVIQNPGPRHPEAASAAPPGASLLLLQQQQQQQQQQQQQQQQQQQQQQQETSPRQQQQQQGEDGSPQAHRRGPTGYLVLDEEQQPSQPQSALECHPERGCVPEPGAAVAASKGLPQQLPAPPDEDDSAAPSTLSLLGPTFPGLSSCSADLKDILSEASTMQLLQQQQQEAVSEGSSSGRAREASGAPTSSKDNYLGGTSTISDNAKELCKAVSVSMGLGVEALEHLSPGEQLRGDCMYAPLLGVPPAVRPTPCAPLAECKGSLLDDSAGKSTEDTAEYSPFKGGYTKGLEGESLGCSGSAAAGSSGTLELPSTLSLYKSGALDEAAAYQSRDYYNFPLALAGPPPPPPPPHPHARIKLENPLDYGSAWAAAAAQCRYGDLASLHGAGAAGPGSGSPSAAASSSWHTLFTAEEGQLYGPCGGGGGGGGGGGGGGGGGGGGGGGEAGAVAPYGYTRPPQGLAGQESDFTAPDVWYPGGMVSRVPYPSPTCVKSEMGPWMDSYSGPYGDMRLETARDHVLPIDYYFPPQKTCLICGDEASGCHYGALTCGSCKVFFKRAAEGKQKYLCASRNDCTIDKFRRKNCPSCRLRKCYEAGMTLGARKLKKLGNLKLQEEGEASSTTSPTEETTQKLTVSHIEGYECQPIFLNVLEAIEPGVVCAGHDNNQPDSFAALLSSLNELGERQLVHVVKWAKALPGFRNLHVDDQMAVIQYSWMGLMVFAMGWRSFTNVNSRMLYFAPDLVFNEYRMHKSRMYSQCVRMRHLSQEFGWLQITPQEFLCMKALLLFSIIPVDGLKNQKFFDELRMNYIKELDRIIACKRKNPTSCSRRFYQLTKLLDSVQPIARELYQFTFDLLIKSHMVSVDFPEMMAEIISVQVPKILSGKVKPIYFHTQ
Kind of assay: Antagonist activity at androgen receptor H874Y mutant in human PC3 cells transiently transfected with pCMV-MMTV-Luc assessed as suppression of DHT-induced receptor transactivation. The format is functional, cell-based. To be noted: PC-3. Put shortly: as §1

A short description of assay [3]: Cytotoxicity against human RWPE1 cells after 72 hrs by MTT assay. The assay is classed as cell-based. The conditions noted are these: RWPE-1, 72 h. The essentials: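 Non-tumorigenic prostate epithelial line plated at 6000–7000 cells per well in keratinocyte serum-free medium with 0.05 mg/mL bovine pituitary extract and 5 ng/mL EGF; overnight attachment, then compounds at various concentrations in 0.5% final DMSO for 72 h. MTT 2 h, formazan read; IC50 from survival curves versus DMSO control.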
For orientation: Tetrazolium dyes change colour on reduction, which living cells bring about.

Molecules are shown by their SMILES.

Chain of Androgen receptor (Homo sapiens), P10275 [T878A] (P10275 whole entry T878A): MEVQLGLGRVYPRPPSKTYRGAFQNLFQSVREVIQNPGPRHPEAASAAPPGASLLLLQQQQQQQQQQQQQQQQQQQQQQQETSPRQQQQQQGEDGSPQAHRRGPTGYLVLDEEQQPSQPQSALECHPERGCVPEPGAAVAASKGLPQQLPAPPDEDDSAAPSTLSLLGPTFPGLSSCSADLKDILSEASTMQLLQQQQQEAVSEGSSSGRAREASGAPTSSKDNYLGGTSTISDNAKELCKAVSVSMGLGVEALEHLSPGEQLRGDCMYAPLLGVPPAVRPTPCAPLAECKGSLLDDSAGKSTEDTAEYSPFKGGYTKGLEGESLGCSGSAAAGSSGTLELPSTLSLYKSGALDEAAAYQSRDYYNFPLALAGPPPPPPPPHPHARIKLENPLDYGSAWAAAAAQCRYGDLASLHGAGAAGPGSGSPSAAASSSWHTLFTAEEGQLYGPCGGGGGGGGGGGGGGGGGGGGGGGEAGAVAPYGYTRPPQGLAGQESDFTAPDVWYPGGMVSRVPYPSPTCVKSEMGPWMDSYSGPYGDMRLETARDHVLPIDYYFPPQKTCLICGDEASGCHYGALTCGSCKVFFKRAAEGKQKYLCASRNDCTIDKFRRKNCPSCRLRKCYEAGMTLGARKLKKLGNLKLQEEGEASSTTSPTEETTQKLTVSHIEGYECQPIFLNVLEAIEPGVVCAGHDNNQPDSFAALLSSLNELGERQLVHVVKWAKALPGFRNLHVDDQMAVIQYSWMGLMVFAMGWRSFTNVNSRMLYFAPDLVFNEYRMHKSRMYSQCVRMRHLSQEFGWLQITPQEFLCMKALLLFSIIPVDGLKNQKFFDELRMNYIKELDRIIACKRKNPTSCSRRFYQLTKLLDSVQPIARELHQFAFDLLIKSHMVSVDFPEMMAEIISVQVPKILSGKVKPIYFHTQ

For the molecule `CC1=C(/C=C/C(=O)/C=C/c2cccc(C(F)(F)F)c2)C(C)(C)CCC1O` (stereo not drawn), the Activity result in assay [1] and in assay [2] was “Dose-dependent effect” in each case. For the same molecule, in assay [3], half-maximal inhibition (IC50) was put at 730 nM.

The term IC50 denotes the concentration needed to halve the response being measured.
